# Assay results: ChEMBL document CHEMBL1121853, “New antiarrhythmic agents. 7. 2,3-Diaminopropionanilides” (J Med Chem, 1981)
# Key:
# Rattus norvegicus [1] = assay: Anesthetic activity of compound (0.125%) was evaluated by duration of sciatic nerve block; assay type: functional
# Method in brief: (§1)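 Rat sciatic nerve block: 0.2 mL of test solution (concentration as base, with 1:100 000 epinephrine) injected into the mid-thigh around the sciatic nerve trunk, both hind limbs. Five rats per concentration, so up to 10 blocks. Animals examined at frequent intervals for onset of and recovery from motor block. Duration given as mean ± standard deviation.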
# [2] = Lethal dose of compound evaluated by administering intravenously to female CRCD mice; assay type: toxicity, organism-based; details: mouse, in vivo, iv
# Method in brief: (§2)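 Female CRCD mice (20–25 g), in groups, given compound dissolved in isotonic saline or distilled water, either by tail-vein (iv) or intraperitoneal injection. Doses expressed as base. LD50 and 95% confidence limits calculated by the minimum logit chi-square method.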
# [3] = Lethal dose of compound evaluated by administering intraperitoneally to female CRCD mice; assay type: toxicity, organism-based; details: mouse, in vivo, ip; method in brief: as §2
# Rattus norvegicus [4] = assay: Anesthetic activity of compound (0.5%) was evaluated by duration of sciatic nerve block; assay type: functional; method in brief: as §1
# Rattus norvegicus [5] = assay: Anesthetic activity of compound (0.25%) was evaluated by duration of sciatic nerve block; assay type: functional; method in brief: as §1
# Mus musculus [6] = assay: Percent protection against chloroform induced tachycardia in mice at 200 mg/kg; Inactive; assay type: functional
# Mus musculus [7] = assay: CNS toxicity expressed as percent of ataxia evoked in mice at a dose of 200 mg/kg; Inactive; assay type: functional
# Mus musculus [8] = assay: CNS toxicity expressed as percent of convulsions evoked in mice at a dose of 200 mg/kg; Inactive; assay type: functional
# Rattus norvegicus [9] = assay: Anesthetic activity of compound (1.0%) was evaluated by duration of sciatic nerve block; assay type: functional; method in brief: as §1
# Mus musculus [10] = assay: Percent protection against chloroform induced tachycardia in mice at 100 mg/kg; assay type: functional
# Rattus norvegicus [11] = assay: Anesthetic activity of compound (2.0%) was evaluated by duration of sciatic nerve block
# Mus musculus [12] = assay: CNS toxicity expressed as percent of convulsions evoked in mice at a dose of 100 mg/kg; assay type: functional
# Mus musculus [13] = assay: CNS toxicity expressed as percent of ataxia evoked in mice at a dose of 100 mg/kg; assay type: functional
# Mus musculus [14] = species on record: Mus musculus; assay: Effective dose of compound that evoked CNS toxicity in mice in the form of convulsions; assay type: functional
# Method in brief: (§3)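 Mice dosed subcutaneously, groups of 10. Over a 20-min period they were watched for ataxia, convulsions, loss of righting reflex or death, then each was placed in chloroform-vapor-saturated air until respiration ceased. ED50 with 95% Fieller limits for protection against tachycardia, ataxia and convulsions, calculated by Berkson's logit chi-square method.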
# Mus musculus [15] = species on record: Mus musculus; assay: Effective dose of compound that protects mice against chloroform induced tachycardia; assay type: functional; method in brief: as §3
# Mus musculus [16] = species on record: Mus musculus; assay: Effective dose of compound that evoked CNS toxicity in mice in the form of ataxia; assay type: functional; method in brief: as §3
# Mus musculus [17] = assay: Percent protection against chloroform induced tachycardia in mice at 15.8 mg/kg; Inactive; assay type: functional
# Mus musculus [18] = assay: CNS toxicity expressed as percent of ataxia evoked in mice at a dose of 50.1 mg/kg; assay type: functional
# Mus musculus [19] = assay: CNS toxicity expressed as percent of convulsions evoked in mice at a dose of 631 mg/kg; assay type: functional
# Mus musculus [20] = assay: Percent death against chloroform induced tachycardia in mice at 631 mg/kg; assay type: functional
# Method in brief: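 Mice in groups of 10, dosed subcutaneously, then watched for 20 min for ataxia, convulsions, loss of righting reflex or death. Survivors were placed individually in chloroform-vapour-saturated air until respiration ceased. Percent of animals dead at the single dose was recorded alongside protection, ataxia and convulsion counts.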
# Mus musculus [21] = assay: CNS toxicity expressed as percent of ataxia evoked in mice at a dose of 631 mg/kg; assay type: functional
# Mus musculus [22] = assay: Percent protection against chloroform induced tachycardia n mice at 631 mg/kg; Inactive; assay type: functional
# Mus musculus [23] = assay: CNS toxicity expressed as percent of ataxia evoked in mice at a dose of 10 mg/kg; assay type: functional
# Rattus norvegicus [24] = assay: Anesthetic activity of compound (0.25%) was evaluated by duration of sciatic nerve block; NB= no blocks (0/10); assay type: functional, organism-based; method in brief: as §1
# Rattus norvegicus [25] = assay: Anesthetic activity of compound (0.125%) was evaluated by duration of sciatic nerve block; NB= no blocks (0/10); assay type: functional, organism-based; method in brief: as §1
# Mus musculus [26] = assay: Percent protection against chloroform induced tachycardia in mice at 398 mg/kg; assay type: functional
# Mus musculus [27] = assay: CNS toxicity expressed as percent of convulsions evoked in mice at a dose of 79.4 mg/kg; Inactive; assay type: functional
# Mus musculus [28] = assay: Percent protection against chloroform induced tachycardia in mice at 79.4 mg/kg; Inactive; assay type: functional
# Mus musculus [29] = assay: CNS toxicity expressed as percent of ataxia evoked in mice at a dose of 79.4 mg/kg; assay type: functional
Structure (SMILES),Duration (Rattus norvegicus [1]),LD50 [3],Duration (Rattus norvegicus [4]),Duration (Rattus norvegicus [5]),Duration (Rattus norvegicus [9]),ED50 (Mus musculus [14]),ED50 (Mus musculus [15]),ED50 (Mus musculus [16]),also measured
CCCN(CC)C(CC)C(=O)Nc1c(C)cccc1C (centres undefined) [ETIDOCAINE],156 min,56 mg/kg,279 min,222 min,–,–,–,–,LD50 [2]: 7 mg/kg
Cc1cccc(C)c1NC(=O)C1CNCCN1 (centres undefined),–,–,–,–,–,–,–,–,Protection (Mus musculus [6]): 10%; Ataxia (Mus musculus [7]): 0%; Convulsions (Mus musculus [8]): 0%
CCN(CC)CC(C(=O)Nc1cccc(OC)c1)N(CC)CC (centres undefined),77 min,–,100 min,87 min,145 min,–,–,–,LD50 [2]: 20 mg/kg; Protection (Mus musculus [10]): 60%; Duration (Rattus norvegicus [11]): 265 min; Convulsions (Mus musculus [12]): 0%; Ataxia (Mus musculus [13]): 0%
Cc1cccc(C)c1NC(=O)C(CN(C)C)N(C)C (centres undefined),–,–,–,–,–,23 mg/kg,17 mg/kg,16 mg/kg,–
CCCN(CC)CC(C(=O)Nc1ccc(OC)cc1C)N(CC)CCC (centres undefined),96 min,66 mg/kg,227 min,107 min,–,–,–,–,–
CCN(CC)CC(C(=O)Nc1cc(C)ccc1OC)N(CC)CC (centres undefined),94 min,81 mg/kg,166 min,125 min,273 min,137 mg/kg,106 mg/kg,96 mg/kg,–
C=CCN(C)CC(C(=O)Nc1c(C)cccc1C)N(C)CC=C (centres undefined),–,–,–,–,–,17 mg/kg,–,13 mg/kg,Protection (Mus musculus [17]): 30%
CCOc1ccccc1NC(=O)C(CN(C)CC)N(C)CC (centres undefined),78 min,94 mg/kg,136 min,105 min,189 min,–,–,–,–
Cc1cccc(C)c1NC(=O)C(CN(C)C(C)C)N(C)C(C)C (centres undefined),–,–,–,–,–,9.3 mg/kg,6.1 mg/kg,6 mg/kg,–
COCCN(C)CC(C(=O)Nc1c(C)cccc1C)N(C)CCOC (centres undefined),–,–,–,–,–,5.1 mg/kg,2.6 mg/kg,4.3 mg/kg,–
Cc1cccc(C)c1NC(=O)C(CN1CCCC1)N1CCCC1 (centres undefined),–,–,–,–,–,12 mg/kg,14 mg/kg,12 mg/kg,–
CCCN(CC)CC(C(=O)Nc1ccccc1OC)N(CC)CCC (centres undefined),80 min,–,260 min,116 min,–,–,–,–,LD50 [2]: 11 mg/kg
CCN(CC)CC(C(=O)Nc1ccccc1OC)N(CC)CC (centres undefined),–,70 mg/kg,66 min,91 min,178 min,65 mg/kg,81 mg/kg,–,Ataxia (Mus musculus [18]): 40%; Duration (Rattus norvegicus [11]): 184 min
C#CCN(C)CC(C(=O)Nc1c(C)cccc1C)N(C)CC#C (centres undefined),–,–,–,–,–,–,–,–,Convulsions (Mus musculus [19]): 40%; Death (Mus musculus [20]): 40%; Ataxia (Mus musculus [21]): 40%; Protection (Mus musculus [22]): 0%
CCN(C)CC(C(=O)Nc1c(C)cccc1C)N(C)CC (centres undefined),–,–,–,–,–,12 mg/kg,13 mg/kg,–,Ataxia (Mus musculus [23]): 100%
CCOc1ccccc1NC(=O)C(CN(CC)CC)N(CC)CC (centres undefined),140 min,81 mg/kg,176 min,138 min,–,–,–,–,–
CCN(CC)CC(=O)Nc1c(C)cccc1C [LIDOCAINE],–,–,123 min,102 min,162 min,–,61 mg/kg,42 mg/kg,–
Cc1cccc(C)c1NC(=O)C(C)N (centres undefined) [TOCAINIDE],–,–,44 min,–,79 min,–,250 mg/kg,146 mg/kg,LD50 [2]: 94 mg/kg
CCOc1ccc(NC(=O)C(CN(C)C)N(C)C)cc1OCC (centres undefined),–,–,83 min,–,133 min,317 mg/kg,–,199 mg/kg,Duration (Rattus norvegicus [24]): No blocks; Duration (Rattus norvegicus [11]): 147 min; Duration (Rattus norvegicus [25]): No blocks; Protection (Mus musculus [26]): 50%
CCN(CC)CCC(=O)Nc1c(C)cccc1C,–,–,146 min,110 min,184 min,–,69 mg/kg,52 mg/kg,–
CCN(CC)CC(C(=O)Nc1ccc(OC)cc1C)N(CC)CC (centres undefined),162 min,102 mg/kg,157 min,151 min,150 min,–,–,–,Duration (Rattus norvegicus [11]): 184 min
Cc1cccc(C)c1NC(=O)C(CN1CCOCC1)N1CCOCC1 (centres undefined),72 min,–,102 min,72 min,138 min,–,–,–,Convulsions (Mus musculus [27]): 0%; Protection (Mus musculus [28]): 10%; Ataxia (Mus musculus [29]): 100%; Duration (Rattus norvegicus [11]): 193 min
